Shown are actives, neighbours in structure and some others; about 2.7% of the full set was active somewhere.
TCR CD3 inh: inhibitors of human TCR-CD3 interaction. TAMRA-labeled TCR probe fluorescence, biochemical. actives 0.37% (n = 360,000). inhibition, % at 9.4 µM; in the data active means inhibition above about 19%;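 further: recombinant mutant TCR 2C K166C tagged with TAMRA read by polarization; 0% = receptor in buffer alone and 100% = receptor with positive control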
HTRA1 inhibitor: blocks human HTRA1 serine peptidase; recombinant HTRA1, FP-rhodamine activity-based probe, fluorescence polarization; AID 504803; Q92743; actives 0.5% (n = 340,000); inhibition, % at 5.96 µM; in the data active means inhibition above about 36%;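 further: 0% = enzyme with DMSO and 100% = wells lacking enzyme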
mABHD4 FP: inhibits mouse alpha/beta hydrolase domain 4 | Q8VD66 | purified mABHD4, FP-Rh probe fluorescence polarization | inhibition, % at 8.92 µM | actives 0.54% (n = 370,000);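 active means inhibition exceeding the mean over every tested compound plus 3 SD, cut at about 30% in these data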;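 further: 0% = plate median of compound wells and 100% = S159A mutant with DMSO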
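Assay system: wild-type mouse ABHD4 protein; compound: single nominal dose of 8.92 µM, 0.89% DMSO final; schedule: 45 min + 60 min at 25 °C; measured by: FP readout, ex 525 nm / em 598 nm; evaluation: % inhibition of FP-Rh probe binding versus controls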
SIAE primary: blocks human sialic acid acetylesterase | inhibition, % at 9.66 µM | Q9HAT2 | AID 1053197 | SIAE FP-Rh probe binding, fluorescence polarization | actives 0.69% (n = 370,000);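 active means inhibition above a cutoff: mean of compounds within the control limits plus 3 SD of those, cut at about 17% in these data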;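 further: 0% = plate median of compound wells and 100% = probe without SIAE protein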
Target sequence (Q9HAT2 whole entry, looked up): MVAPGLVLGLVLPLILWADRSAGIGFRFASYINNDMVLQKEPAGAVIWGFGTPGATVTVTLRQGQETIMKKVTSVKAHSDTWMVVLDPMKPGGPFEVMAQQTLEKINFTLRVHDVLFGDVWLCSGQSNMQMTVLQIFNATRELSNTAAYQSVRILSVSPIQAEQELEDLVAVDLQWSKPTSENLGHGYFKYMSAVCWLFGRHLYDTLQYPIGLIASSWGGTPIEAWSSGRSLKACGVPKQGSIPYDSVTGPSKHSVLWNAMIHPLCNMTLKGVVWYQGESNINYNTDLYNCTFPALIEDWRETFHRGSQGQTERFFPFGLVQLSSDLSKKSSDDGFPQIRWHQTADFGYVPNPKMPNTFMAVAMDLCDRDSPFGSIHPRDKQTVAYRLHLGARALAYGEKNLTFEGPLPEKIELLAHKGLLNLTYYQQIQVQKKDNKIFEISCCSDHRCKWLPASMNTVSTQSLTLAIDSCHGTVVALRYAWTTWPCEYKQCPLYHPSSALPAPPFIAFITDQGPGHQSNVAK
PRMT1 inh: PRMT1 (human) inhibition, primary screen; Q99873; recombinant PRMT1, activity-based probe fluorescence polarization; inhibition, % at 2.79 µM; actives 1.3% (n = 370,000); AID 652257;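 active means inhibition above about 21% made by adding two undisclosed values, limit read from the data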
PRMT1 inh conf: confirmation of human PRMT1 inhibitors | recombinant His-PRMT1, activity-based probe fluorescence polarization | shares compounds with PRMT1 inh | inhibition, % at 2.79 µM | actives 42% (n = 3,300);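 active means mean inhibition across replicates above the hit cutoff derived for the earlier primary screen, cut at about 22% in these data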
ABHD4 confirm: ABHD4 (mouse) inhibition, FP confirmation. shares compounds with mABHD4 FP. purified mABHD4, FP-Rh probe fluorescence polarization. inhibition, % at 8.92 µM. actives 55% (n = 1,800). AID 720658;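 active means mean inhibition across replicates above the hit cutoff set in the primary screen, cut at about 30% in these data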;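 further: 0% = wild-type ABHD4 with DMSO and 100% = catalytically dead S159A mutant with DMSO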
SIAE confirm: confirmation of human SIAE inhibitors; shares compounds with SIAE primary; SIAE FP-Rh activity-based probe, fluorescence polarization; actives 13% (n = 2,300); AID 1117263; inhibition, % at 9.66 µM;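 active means mean inhibition of the replicates above the hit cutoff set in the primary screen, cut at about 17% in these data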;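 further: 0% = SIAE with DMSO and probe and 100% = probe without SIAE; inhibitors lower polarization as more probe stays unbound to SIAE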
The depositor's hits bear a star; nt = not tested or not shown; + = active, no number.

SMILES | TCR CD3 inh | HTRA1 inhibitor | mABHD4 FP | SIAE primary | PRMT1 inh | ABHD4 confirm | others
C=CCn1c(O)c(C2=c3ccccc3=NC2=O)sc1=Nc1ccc(O)cc1 | 7 | 10 | 35* | 21* | -2 | 73* | SIAE confirm=12
COCCN(C(=O)c1cc(-c2ccco2)nc2ccccc12)c1c(N)n(Cc2ccccc2)c(=O)[nH]c1=O | 10 | 10 | 23 | 42* | 83* | nt | PRMT1 inh conf=9;SIAE confirm=2
COC(=O)c1cc2c(c3c4cc(OC)ccc4n(S(=O)(=O)c4ccc(F)cc4)c13)C(=O)N(Cc1ccccc1)C2 | -1 | nt | -17 | -8 | -7 | nt
O=C(NC(Cc1ccccc1)C(=O)O)/C(=C/c1ccco1)NC(=O)c1cccc([N+](=O)[O-])c1 (stereo not given) | -8 | -1 | -2 | -8 | 7 | nt
Cc1[nH]n(-c2ccccc2)c(=O)c1C(c1ccccc1[N+](=O)[O-])C(C#N)C#N (stereo not given) | 4 | 14 | 42* | 14 | 6 | 38*
Nc1nc(N)c(N=O)c(Nc2ccc(Cl)c(Cl)c2)n1 | -3 | nt | 31* | 8 | 9 | 33*
Nc1c(C(=O)Nc2ccccc2)sc2nc(-c3ccco3)ccc12 | 6 | -7 | 8 | 30* | 52* | nt | PRMT1 inh conf=40*;SIAE confirm=5
COc1ccccc1C(=O)N1CCC(Oc2cccnc2)CC1 | nt | nt | 5 | 1 | -5 | nt
COc1cccc(NC(=S)Nc2ccc(O)cc2)c1 | 6 | 26 | 34* | 17* | 17 | 20 | SIAE confirm=5
Oc1ccc2c(c1)OCC1(O)Cc3cc(O)c(O)cc3C21 (stereo not given) | nt | 31 | 110* | + | 125* | 129* | PRMT1 inh conf=119*;SIAE confirm=+
Cc1ccc(CN2CCN(/N=C/c3ccc(O)c(O)c3)CC2)cc1 | 6 | 32 | 31* | 10 | 1 | 54*
O=C(CN1C(=O)/C(=C2/SC(=S)N(CCS(=O)(=O)O)C2=O)c2ccccc21)Nc1cccc(Br)c1 | 12 | -23 | 60* | 18* | 6 | 70* | SIAE confirm=5
CSC1=NC(C)(C)C=C(/C=C/c2ccc(Cl)cc2Cl)N1 | 9 | -13 | -12 | -5 | 2 | nt
Cc1ccc2nc(-c3ccc(Cl)cc3)c(Cc3ccccn3)n2c1 | -4 | nt | 4 | 13 | 7 | nt
COCCCNC(=S)NNC(=O)c1ccccn1 | 0 | 2 | 39* | 3 | -3 | 44*
Oc1ccccc1N1CCN(c2ccc3ccccc3n2)CC1 | 1 | -4 | 12 | 3 | 0 | nt
Cc1[nH]c2ccccc2c1/C=N\NC(=O)c1ccccc1Cl | 8 | 12 | 1 | 3 | 0 | nt
Cc1cccc(N=C2NC(=O)/C(=C/C=C/c3ccco3)S2)c1C | 13 | 32 | 21 | 18* | 29* | nt | PRMT1 inh conf=31*;SIAE confirm=6
COc1cc(/C=C/C(=O)O)cc(S(=O)(=O)Nc2ccc(F)cc2)c1OC | 6 | 9 | 4 | 13 | 0 | nt
CCCCCN=C(N)N/N=C/c1c[nH]c2ccc(OC)cc12 | -4 | 12 | 41* | -4 | 0 | 54*
OC1C2(Cc3ccccc3)CN3CCN(C2)CC1(Cc1ccccc1)C3 (stereo not given) | 0 | 7 | -8 | -2 | -1 | nt
CCN(CC)C(CNS(=O)(=O)c1ccc(Cl)cc1)c1ccccc1 (stereo not given) | 0 | 3 | 7 | -6 | 3 | nt
CC(=O)Nc1cc(-c2ccccc2N(C)C)cn2c(-c3cccc(C(F)(F)F)c3)cnc12 | 16 | nt | 24 | 18* | 99* | nt | PRMT1 inh conf=1;SIAE confirm=9
CC(CCN1CCC(C(O)(c2ccccc2)c2ccccc2)CC1)Oc1ccc(C#N)c(F)c1 (stereo not given) | nt | nt | 9 | -1 | 0 | nt
CCn1nc(C)c(CN2CCC(n3nccc3NC(=O)Cc3ccccc3)CC2)c1C | 3 | -2 | 5 | 1 | -1 | nt
SMILES | TCR CD3 inh | HTRA1 inhibitor | mABHD4 FP | SIAE primary | PRMT1 inh | ABHD4 confirm | others
CC[n+]1c(/C=C/Nc2ccccc2)sc2ccccc21 | -9 | -21 | -48 | -20 | 18 | nt
CCCCC(=O)NC(=S)Nc1c(C)cc(Br)cc1C | -1 | -7 | -1 | 2 | 3 | nt
COc1ccc(OCC(=O)Nc2cc3c(cc2C(=O)O)OCCCO3)cc1 | 10 | -1 | -7 | -2 | 4 | nt
N#Cc1ccc(N=c2ssnc2Cl)cc1 | 1 | 7 | 7 | 22* | 91* | nt | PRMT1 inh conf=97*;SIAE confirm=17*
C=CCNc1nc(Nc2ccc(OC)c(OC)c2)c2sc(-c3ccccc3)cc2n1 | -6 | nt | 42* | 25* | -3 | 51* | SIAE confirm=33*
COc1ccccc1CNc1nc(NCCOc2ccccc2Cl)c2sccc2n1 | 0 | nt | 31* | 10 | -1 | 69*
C/C(=N/Nc1ccnc2cc(Cl)ccc12)c1ccc(O)cc1 | 2 | 4 | 29 | 37* | 37* | nt | PRMT1 inh conf=1;SIAE confirm=15
O=C(O)c1cccc2c1C(=O)c1ccccc1C2=O | -2 | 2 | 5 | 2 | 3 | nt
CC(=O)Nc1cccc(/C(C)=N/Nc2ccc(S(=O)(=O)Nc3ccccc3C(=O)O)cc2[N+](=O)[O-])c1 | 5 | 7 | 42* | 7 | 1 | 63*
O=C1NCCC12C(=O)Nc1ccccc12 (stereo not given) | 3 | 2 | 2 | 2 | 6 | nt
Cc1ccc(Cn2c(C)c(C(=O)NCc3ccc4c(c3)OCO4)sc2=O)cc1 | 4 | nt | -4 | -1 | -2 | nt
CC1=CC(=O)C=CC1=Nc1ccc(N(C)C)cc1 | -5 | nt | 64* | 17* | 67* | 57* | PRMT1 inh conf=41*;SIAE confirm=12
CCCOc1ccc([N+](=O)[O-])c(N)c1 | 1 | 4 | -2 | 6 | 0 | nt
O=[N+]([O-])c1ccc(N=Nc2c(O)[nH]c3ccc(F)cc23)cc1 | -5 | 0 | 5 | -12 | 5 | nt
COc1ccc(-c2nnc(SCC(=O)NN=C/C=C\c3ccco3)n2-c2ccc(OC)cc2)cc1 | nt | nt | -3 | -3 | 8 | nt
COc1ccc(CN2CCN(Cc3c[nH]c4ccccc34)CC2)c(OC)c1 | -2 | 3 | 33* | 7 | 4 | 7
CCOC(=O)[C@H]1[C@H]2COc3ccc(Cl)cc3[C@@H]2N2C(=O)[C@@H](C)NC(=O)[C@@]12C | -3 | 1 | 1 | -2 | 6 | nt
Cc1ccc(CNc2ccc3c(c2)ncn3C)cc1 | 2 | 3 | 3 | 10 | 6 | nt
c1cc(-c2nnc3n2N=C(c2ccc4c(c2)OCO4)CS3)ccn1 | nt | nt | -5 | 2 | 3 | nt
Oc1ccc(CN2CCN(c3ccccc3)CC2)c2cccnc12 | nt | 29 | nt | nt | nt | nt
